# Measured values: ChEMBL document CHEMBL1143782, “Alpha-aminothiazole-gamma-aminobutanoic amides as potent, small molecule CCR2 receptor antagonists” (Bioorg Med Chem Lett, 2007)
# What was measured:
# [1] = biological target: T1, C-C chemokine receptor type 2 (Homo sapiens, UniProt P41597); assay: Displacement of [125I]MCP1 from human CCR2 expressed in monocytes; format: cell-based
# Procedure, shortened: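 Human CCR2 binding was read as inhibition of 125I-MCP-1 binding to monocyte cells stably transfected with CCR2. The assay was run in the presence of 0.5% BSA, using membranes of these cells.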
# Target sequence in this assay (P41597 whole entry): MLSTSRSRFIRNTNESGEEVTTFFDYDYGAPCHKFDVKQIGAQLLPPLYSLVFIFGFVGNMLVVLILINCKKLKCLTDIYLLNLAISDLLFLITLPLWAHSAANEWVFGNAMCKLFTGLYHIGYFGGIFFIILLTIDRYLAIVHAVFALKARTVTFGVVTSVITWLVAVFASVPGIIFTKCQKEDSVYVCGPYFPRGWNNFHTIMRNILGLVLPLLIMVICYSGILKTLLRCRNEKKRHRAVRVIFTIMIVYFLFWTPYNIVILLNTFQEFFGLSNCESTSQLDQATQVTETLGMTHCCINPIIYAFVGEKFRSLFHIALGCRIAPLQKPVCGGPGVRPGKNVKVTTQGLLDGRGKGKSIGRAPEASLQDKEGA
# [2] = biological target: C-C chemokine receptor type 2 (Mus musculus, UniProt P51683); assay: Displacement of [125I]MCP1 from mouse CCR2 expressed in monocytes; format: cell-based
# Chain of C-C chemokine receptor type 2 (Mus musculus, UniProt P51683) (P51683 whole entry): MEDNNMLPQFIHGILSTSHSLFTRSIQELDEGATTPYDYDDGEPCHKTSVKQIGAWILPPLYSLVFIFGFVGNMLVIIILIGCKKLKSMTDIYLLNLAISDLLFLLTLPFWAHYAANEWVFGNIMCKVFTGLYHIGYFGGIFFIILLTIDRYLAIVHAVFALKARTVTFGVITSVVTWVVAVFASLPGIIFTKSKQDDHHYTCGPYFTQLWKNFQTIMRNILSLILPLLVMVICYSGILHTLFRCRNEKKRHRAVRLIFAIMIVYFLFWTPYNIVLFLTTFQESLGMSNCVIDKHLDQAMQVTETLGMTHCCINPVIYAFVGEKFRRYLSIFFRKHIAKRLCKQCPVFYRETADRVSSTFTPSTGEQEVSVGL
# [3] = biological target: T2, C-C chemokine receptor type 1 (Homo sapiens) (UniProt P32246); assay: Inhibition of CCR1 at 1uM
# T2 sequence (whole entry): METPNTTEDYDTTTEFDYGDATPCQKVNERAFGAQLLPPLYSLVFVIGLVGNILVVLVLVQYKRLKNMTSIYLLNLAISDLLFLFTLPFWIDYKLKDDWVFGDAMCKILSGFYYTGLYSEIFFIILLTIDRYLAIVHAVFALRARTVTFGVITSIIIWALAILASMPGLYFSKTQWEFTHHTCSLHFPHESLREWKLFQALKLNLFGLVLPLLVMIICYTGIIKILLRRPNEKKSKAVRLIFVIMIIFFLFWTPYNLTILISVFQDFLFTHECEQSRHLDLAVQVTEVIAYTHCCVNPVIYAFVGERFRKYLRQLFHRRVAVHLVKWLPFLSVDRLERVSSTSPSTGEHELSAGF
# [4] = biological target: T3, C-C chemokine receptor type 3 (Homo sapiens) (UniProt P51677); assay: Inhibition of CCR3 at 1uM
# T3 sequence (whole entry): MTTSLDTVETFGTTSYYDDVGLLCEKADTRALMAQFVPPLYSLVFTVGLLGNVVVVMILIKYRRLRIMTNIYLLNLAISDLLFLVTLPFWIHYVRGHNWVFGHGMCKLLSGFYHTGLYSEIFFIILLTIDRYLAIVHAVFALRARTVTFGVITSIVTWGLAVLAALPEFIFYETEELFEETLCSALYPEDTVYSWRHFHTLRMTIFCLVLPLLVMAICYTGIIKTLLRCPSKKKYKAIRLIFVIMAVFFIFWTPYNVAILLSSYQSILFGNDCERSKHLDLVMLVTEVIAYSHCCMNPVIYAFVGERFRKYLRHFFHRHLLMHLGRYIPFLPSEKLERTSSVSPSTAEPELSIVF
# [5] = biological target: T4, C-C chemokine receptor type 4 (Homo sapiens) (UniProt P51679); assay: Inhibition of CCR4 at 1uM
# T4 sequence (whole entry): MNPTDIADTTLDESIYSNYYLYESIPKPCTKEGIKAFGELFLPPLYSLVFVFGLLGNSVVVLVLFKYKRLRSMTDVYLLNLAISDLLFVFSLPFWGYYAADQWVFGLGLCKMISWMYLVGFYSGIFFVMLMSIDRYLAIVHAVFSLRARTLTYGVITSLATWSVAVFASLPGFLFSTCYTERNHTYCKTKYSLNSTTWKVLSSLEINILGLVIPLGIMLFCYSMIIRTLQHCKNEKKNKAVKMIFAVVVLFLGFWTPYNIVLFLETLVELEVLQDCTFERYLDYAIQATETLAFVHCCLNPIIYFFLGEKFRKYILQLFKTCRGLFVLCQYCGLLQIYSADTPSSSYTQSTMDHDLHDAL
# [6] = biological target: C-X-C chemokine receptor type 4 (Homo sapiens) (UniProt P61073); assay: Inhibition of CXCR4 at 1uM
# Chain of C-X-C chemokine receptor type 4 (Homo sapiens) (P61073 whole entry): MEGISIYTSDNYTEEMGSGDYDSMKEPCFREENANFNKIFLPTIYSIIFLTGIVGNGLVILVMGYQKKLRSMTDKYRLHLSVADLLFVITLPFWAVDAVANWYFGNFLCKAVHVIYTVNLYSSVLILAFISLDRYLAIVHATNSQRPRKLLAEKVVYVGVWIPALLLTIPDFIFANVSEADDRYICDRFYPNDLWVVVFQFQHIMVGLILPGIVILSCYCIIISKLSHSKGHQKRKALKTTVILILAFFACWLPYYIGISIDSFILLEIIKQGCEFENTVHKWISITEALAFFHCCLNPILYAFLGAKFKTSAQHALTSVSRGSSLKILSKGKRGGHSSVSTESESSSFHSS
# [7] = biological target: C-C chemokine receptor type 5 (Homo sapiens) (UniProt P51681); assay: Inhibition of CCR5 at 1uM
# Chain of C-C chemokine receptor type 5 (Homo sapiens) (P51681 whole entry, looked up): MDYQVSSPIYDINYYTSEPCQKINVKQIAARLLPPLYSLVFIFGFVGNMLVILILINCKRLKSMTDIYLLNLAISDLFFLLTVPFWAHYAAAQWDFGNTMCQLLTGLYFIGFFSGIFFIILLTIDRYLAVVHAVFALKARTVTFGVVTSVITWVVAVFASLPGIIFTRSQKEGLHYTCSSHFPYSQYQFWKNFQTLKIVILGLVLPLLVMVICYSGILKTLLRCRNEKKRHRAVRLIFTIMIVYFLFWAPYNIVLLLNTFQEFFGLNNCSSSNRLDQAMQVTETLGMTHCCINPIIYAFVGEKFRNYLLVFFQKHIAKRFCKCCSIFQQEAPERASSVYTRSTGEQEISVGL
# [8] = biological target: Substance-P receptor (Homo sapiens) (UniProt P25103); assay: Inhibition of NK1 receptor at 1uM
# Chain of Substance-P receptor (Homo sapiens) (P25103 whole entry): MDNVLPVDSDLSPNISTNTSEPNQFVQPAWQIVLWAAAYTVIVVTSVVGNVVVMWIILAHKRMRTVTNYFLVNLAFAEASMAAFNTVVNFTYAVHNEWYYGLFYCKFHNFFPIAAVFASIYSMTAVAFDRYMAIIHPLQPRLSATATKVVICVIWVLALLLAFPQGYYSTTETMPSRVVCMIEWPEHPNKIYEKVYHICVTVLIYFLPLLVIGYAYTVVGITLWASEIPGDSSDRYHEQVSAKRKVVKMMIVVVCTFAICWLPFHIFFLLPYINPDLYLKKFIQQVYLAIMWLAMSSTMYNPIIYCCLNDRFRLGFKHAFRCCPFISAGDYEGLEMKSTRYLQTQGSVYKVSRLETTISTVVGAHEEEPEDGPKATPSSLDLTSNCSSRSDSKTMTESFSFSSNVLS
# [9] = Bioavailability in Sprague-Dawley rat; format: ADME, organism-based; conditions: in vivo
# [10] = Half life in Sprague-Dawley rat; format: ADME, organism-based; conditions: in vivo
# [11] = Clearance in Sprague-Dawley rat; format: ADME, organism-based; conditions: in vivo
# [12] = Volume of distribution in Sprague-Dawley rat; format: ADME, organism-based; conditions: in vivo, read-out: Vdss
# [13] = Cmax in Sprague-Dawley rat; format: ADME, organism-based; conditions: in vivo
# [14] = Tmax in Sprague-Dawley rat; format: ADME, organism-based; conditions: in vivo
# [15] = Bioavailability in Beagle dog; format: ADME, organism-based, Canis lupus familiaris; conditions: in vivo
# [16] = Half life in Beagle dog; format: ADME, organism-based, Canis lupus familiaris; conditions: in vivo
# [17] = Clearance in Beagle dog; format: ADME, organism-based, Canis lupus familiaris; conditions: in vivo
# [18] = Volume of distribution in Beagle dog; format: ADME, organism-based, Canis lupus familiaris; conditions: in vivo, read-out: Vdss
# [19] = Cmax in Beagle dog; format: ADME, organism-based, Canis lupus familiaris; conditions: in vivo
# [20] = Tmax in Beagle dog; format: ADME, organism-based, Canis lupus familiaris; conditions: in vivo
# [21] = biological target: T1, C-C chemokine receptor type 2; assay: Displacement of [125I]MCP-1 from human CCR2 expressed in monocytes 1 uM; format: cell-based
# Target sequence in this assay (P41597 whole entry, looked up): as the sequence (P41597 whole entry) above
Compound,IC50 [1] [nM],further results
Nc1nc([C@H](CCN2CCC(c3ccccc3)CC2)C(=O)NCc2cc(C(F)(F)F)cc(C(F)(F)F)c2)cs1,13.3,–
CC(=O)Nc1nc([C@H](CCN2CCC3(C=Cc4ccccc43)CC2)C(=O)NCc2cc(C(F)(F)F)cc(C(F)(F)F)c2)cs1,1.4,–
C[C@H]1CN(CCC(C(=O)NCc2cc(C(F)(F)F)cc(C(F)(F)F)c2)c2csc(NC(=O)C3Cc4ccccc43)n2)CC[C@]12C=Cc1ccccc12 (stereo partly specified),36,IC50 [2]: 111 nM
CC(=O)Nc1nc(C(CCN2CCC3(C=Cc4ccccc43)CC2)C(=O)NCc2cc(C(F)(F)F)cc(C(F)(F)F)c2)cs1 (stereo unspecified),1.7,–
O=CNc1nc(C(CCN2CCC(c3ccccc3)CC2)C(=O)NCc2cc(C(F)(F)F)cc(C(F)(F)F)c2)cs1 (stereo unspecified),4,–
O=C(Nc1nc(C(CCN2CCC(c3ccccc3)CC2)C(=O)NCc2cc(C(F)(F)F)cc(C(F)(F)F)c2)cs1)c1ccccc1 (stereo unspecified),16,–
C[C@H]1CN(CCC(C(=O)NCc2cc(C(F)(F)F)cc(C(F)(F)F)c2)c2csc(NC(=O)Cc3ccccc3)n2)CC[C@]12C=Cc1ccccc12 (stereo partly specified),19,IC50 [2]: 165 nM
CC(C)(C)OC(=O)Nc1nc([C@H](CCN2CCC(c3ccccc3)CC2)C(=O)NCc2cc(C(F)(F)F)cc(C(F)(F)F)c2)cs1,14.3,–
CS(=O)(=O)Nc1nc(C(CCN2CCC(c3ccccc3)CC2)C(=O)NCc2cc(C(F)(F)F)cc(C(F)(F)F)c2)cs1 (stereo unspecified),36,–
Nc1nc(C(CCN2CCC(c3ccccc3)CC2)C(=O)NCc2cc(C(F)(F)F)cc(C(F)(F)F)c2)cs1 (stereo unspecified),20,–
CC(=O)Nc1nc(C(CCN2CCN(c3ccc(F)cc3)CC2)C(=O)NCc2cc(C(F)(F)F)cc(C(F)(F)F)c2)cs1 (stereo unspecified),32.7,–
Nc1nc(C(CCN2CCN(c3ccc(F)cc3)CC2)C(=O)NCc2cc(C(F)(F)F)cc(C(F)(F)F)c2)cs1 (stereo unspecified),–,inhibition [21]: 70%
CC(=O)Nc1nc([C@H](CCN2CCC(c3ccccc3)CC2)C(=O)NCc2cc(C(F)(F)F)cc(C(F)(F)F)c2)cs1,1.8,–
CC(=O)Nc1nc(C(CCN2CCN(c3ccccc3C)CC2)C(=O)NCc2cc(C(F)(F)F)cc(C(F)(F)F)c2)cs1 (stereo unspecified),14.5,–
CN(C)C(=O)Nc1nc(C(CCN2CCC(c3ccccc3)CC2)C(=O)NCc2cc(C(F)(F)F)cc(C(F)(F)F)c2)cs1 (stereo unspecified),2.3,–
O=C(Nc1nc(C(CCN2CCC(c3ccccc3)CC2)C(=O)NCc2cc(C(F)(F)F)cc(C(F)(F)F)c2)cs1)C1CC1 (stereo unspecified),3.9,–

# Continued by falling IC50 [1], values first:
IC50 [1] [nM],Compound,further results
229,O=C(NCc1cc(C(F)(F)F)cc(C(F)(F)F)c1)[C@H](CCN1CCC(c2ccccc2)CC1)c1cscn1,–
74,CC(C(=O)Nc1nc(C(CCN2CC[C@]3(C=Cc4ccccc43)[C@@H](C)C2)C(=O)NCc2cc(C(F)(F)F)cc(C(F)(F)F)c2)cs1)c1ccccc1 (stereo partly specified),IC50 [2]: 517 nM
17,C[C@H]1CN(CCC(C(=O)NCc2cc(C(F)(F)F)cc(C(F)(F)F)c2)c2csc(NC(=O)c3ccccc3)n2)CC[C@]12C=Cc1ccccc12 (stereo partly specified),IC50 [2]: 952 nM
13,CC(=O)Nc1nc(C(CCN2CCCCC2)C(=O)NCc2cc(C(F)(F)F)cc(C(F)(F)F)c2)cs1 (stereo unspecified),–
7.4,CC(C)C(=O)Nc1nc(C(CCN2CCC(c3ccccc3)CC2)C(=O)NCc2cc(C(F)(F)F)cc(C(F)(F)F)c2)cs1 (stereo unspecified),–
5.2,CC(=O)Nc1nc(C(CCN2CCC(c3ccccc3)CC2)C(=O)NCc2cc(C(F)(F)F)cc(C(F)(F)F)c2)cs1 (stereo unspecified),inhibition [3]: 66%; inhibition [4]: 7%; inhibition [5]: 86%; inhibition [6]: 27%; inhibition [7]: 44%; inhibition [8]: 56%; bioavailability [9]: 17%; half-life [10]: 1.4 h; clearance [11]: 52.5 mL/min/kg; Vd [12]: 5.3 L/kg; Cmax [13]: 64 nM; Tmax [14]: 2.2 h; bioavailability [15]: 1.6%; half-life [16]: 2.28 h; clearance [17]: 21.6 mL/min/kg; Vd [18]: 4 L/kg; Cmax [19]: 18 nM; Tmax [20]: 0.5 h
3,CNC(=O)Nc1nc(C(CCN2CCC(c3ccccc3)CC2)C(=O)NCc2cc(C(F)(F)F)cc(C(F)(F)F)c2)cs1 (stereo unspecified),–
1.3,C[C@H]1CN(CCC(C(=O)NCc2cc(C(F)(F)F)cc(C(F)(F)F)c2)c2csc(N)n2)CCC12C=Cc1ccccc12 (stereo partly specified),–
